Laboratory results taken from ChEMBL document CHEMBL2321834 (J Med Chem, 2013).
Activity calls are given as the source filed them. The calls are words filed in the database; no cut-off is given here.

Legend:
Homo sapiens = organism: Homo sapiens; test: Selectivity ratio of IC50 for 17beta-HSD1 in human placental microsomal fraction to IC50 for 17beta-HSD2 in human placental microsomal fraction; assay type: microsomes; settings: Microsome
[1] = biological target: T1, 17-beta-hydroxysteroid dehydrogenase type 2 (Homo sapiens) (UniProt P37059); settings: Placenta, Microsomal, at 1 µM
T1 sequence (whole entry): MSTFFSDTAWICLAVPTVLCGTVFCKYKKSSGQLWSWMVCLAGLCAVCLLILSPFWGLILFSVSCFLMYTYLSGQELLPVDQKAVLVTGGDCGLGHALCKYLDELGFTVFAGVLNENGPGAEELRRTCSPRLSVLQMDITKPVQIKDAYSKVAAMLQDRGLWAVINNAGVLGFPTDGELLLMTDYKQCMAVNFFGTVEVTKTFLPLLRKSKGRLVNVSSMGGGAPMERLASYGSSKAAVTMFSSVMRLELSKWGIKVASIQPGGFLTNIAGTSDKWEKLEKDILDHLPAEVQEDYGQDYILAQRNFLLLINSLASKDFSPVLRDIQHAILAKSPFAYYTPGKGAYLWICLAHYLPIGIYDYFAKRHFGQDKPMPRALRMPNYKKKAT

[2] = biological target: Estrogen receptor beta (Homo sapiens) (UniProt Q92731); test: Displacement of [3H]E2 from human recombinant ERbeta after 1 hr by scintillation counting analysis relative to E2
Chain of Estrogen receptor beta (Homo sapiens) (Q92731 whole entry): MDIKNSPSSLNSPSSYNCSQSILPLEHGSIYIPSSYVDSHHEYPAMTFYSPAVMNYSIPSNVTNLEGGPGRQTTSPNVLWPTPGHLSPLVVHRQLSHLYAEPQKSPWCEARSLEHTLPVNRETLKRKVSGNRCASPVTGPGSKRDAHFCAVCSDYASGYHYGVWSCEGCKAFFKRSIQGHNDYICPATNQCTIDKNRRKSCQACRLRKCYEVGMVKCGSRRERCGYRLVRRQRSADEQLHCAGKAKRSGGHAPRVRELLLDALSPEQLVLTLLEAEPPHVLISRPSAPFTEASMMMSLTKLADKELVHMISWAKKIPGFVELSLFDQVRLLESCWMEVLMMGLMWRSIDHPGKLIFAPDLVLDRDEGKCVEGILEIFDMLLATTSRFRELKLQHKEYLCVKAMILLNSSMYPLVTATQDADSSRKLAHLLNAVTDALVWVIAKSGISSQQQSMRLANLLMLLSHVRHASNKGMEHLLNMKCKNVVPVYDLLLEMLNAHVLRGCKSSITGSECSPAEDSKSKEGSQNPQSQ
Summary of the method: (§1)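 Competitive binding assay against ERα and ERβ, with E2 as internal reference.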

[3] = biological target: T2, 17-beta-hydroxysteroid dehydrogenase type 1 (Homo sapiens) (UniProt P14061); settings: at 1 µM
T2 sequence (whole entry): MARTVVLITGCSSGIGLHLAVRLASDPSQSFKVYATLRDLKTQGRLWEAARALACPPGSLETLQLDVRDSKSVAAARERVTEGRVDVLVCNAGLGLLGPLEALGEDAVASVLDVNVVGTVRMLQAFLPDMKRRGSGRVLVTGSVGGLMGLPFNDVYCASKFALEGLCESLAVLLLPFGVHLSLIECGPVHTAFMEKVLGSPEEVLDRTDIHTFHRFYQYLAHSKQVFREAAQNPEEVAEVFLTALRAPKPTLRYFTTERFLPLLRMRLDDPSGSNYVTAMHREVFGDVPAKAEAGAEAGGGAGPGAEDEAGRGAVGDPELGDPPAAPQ

[4] = biological target: T3, Estrogen receptor (Homo sapiens) (UniProt P03372); test: Displacement of [3H]E2 from human recombinant ERalpha after 1 hr by scintillation counting analysis relative to E2; summary of the method: as §1
T3 sequence (whole entry): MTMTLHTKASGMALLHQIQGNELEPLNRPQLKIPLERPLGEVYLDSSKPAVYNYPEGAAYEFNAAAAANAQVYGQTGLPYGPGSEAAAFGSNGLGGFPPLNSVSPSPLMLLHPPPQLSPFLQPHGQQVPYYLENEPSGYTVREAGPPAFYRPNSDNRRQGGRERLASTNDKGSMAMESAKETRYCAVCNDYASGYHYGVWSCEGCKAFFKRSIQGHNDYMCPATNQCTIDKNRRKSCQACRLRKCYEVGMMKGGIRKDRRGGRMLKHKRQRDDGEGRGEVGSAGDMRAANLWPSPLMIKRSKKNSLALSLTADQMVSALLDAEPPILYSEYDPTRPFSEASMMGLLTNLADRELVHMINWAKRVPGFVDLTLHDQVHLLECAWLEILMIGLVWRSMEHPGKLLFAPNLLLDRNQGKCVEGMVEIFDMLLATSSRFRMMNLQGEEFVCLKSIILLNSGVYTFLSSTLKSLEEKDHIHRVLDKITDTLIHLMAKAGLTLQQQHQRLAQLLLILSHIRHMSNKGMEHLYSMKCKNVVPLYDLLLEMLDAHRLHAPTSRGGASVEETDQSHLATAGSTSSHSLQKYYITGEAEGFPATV

[5] = biological target: T4, Aldo-keto reductase family 1 member C3 (Homo sapiens) (UniProt P42330); test: Inhibition of human recombinant 17beta-HSD5 expressed in Escherichia coli using [1,2,6,7-3H]A-dione as substrate at 1 uM by scintillation counting analysis
T4 sequence (whole entry): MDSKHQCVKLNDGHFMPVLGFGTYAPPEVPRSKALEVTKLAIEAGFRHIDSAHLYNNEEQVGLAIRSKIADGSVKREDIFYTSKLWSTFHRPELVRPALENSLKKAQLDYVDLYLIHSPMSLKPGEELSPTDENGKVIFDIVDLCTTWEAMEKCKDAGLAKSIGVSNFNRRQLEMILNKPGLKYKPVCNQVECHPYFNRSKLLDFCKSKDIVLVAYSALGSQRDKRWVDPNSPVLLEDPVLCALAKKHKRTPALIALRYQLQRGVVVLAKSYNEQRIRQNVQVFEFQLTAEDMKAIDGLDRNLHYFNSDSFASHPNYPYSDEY

[6] = biological target: T5, Peroxisomal multifunctional enzyme type 2 (Homo sapiens) (UniProt P51659); test: Inhibition of human recombinant 17beta-HSD4 SDR domain expressed in Escherichia coli using [6,7-3H]E2 as substrate at 1 uM by scintillation counting analysis
T5 sequence (whole entry): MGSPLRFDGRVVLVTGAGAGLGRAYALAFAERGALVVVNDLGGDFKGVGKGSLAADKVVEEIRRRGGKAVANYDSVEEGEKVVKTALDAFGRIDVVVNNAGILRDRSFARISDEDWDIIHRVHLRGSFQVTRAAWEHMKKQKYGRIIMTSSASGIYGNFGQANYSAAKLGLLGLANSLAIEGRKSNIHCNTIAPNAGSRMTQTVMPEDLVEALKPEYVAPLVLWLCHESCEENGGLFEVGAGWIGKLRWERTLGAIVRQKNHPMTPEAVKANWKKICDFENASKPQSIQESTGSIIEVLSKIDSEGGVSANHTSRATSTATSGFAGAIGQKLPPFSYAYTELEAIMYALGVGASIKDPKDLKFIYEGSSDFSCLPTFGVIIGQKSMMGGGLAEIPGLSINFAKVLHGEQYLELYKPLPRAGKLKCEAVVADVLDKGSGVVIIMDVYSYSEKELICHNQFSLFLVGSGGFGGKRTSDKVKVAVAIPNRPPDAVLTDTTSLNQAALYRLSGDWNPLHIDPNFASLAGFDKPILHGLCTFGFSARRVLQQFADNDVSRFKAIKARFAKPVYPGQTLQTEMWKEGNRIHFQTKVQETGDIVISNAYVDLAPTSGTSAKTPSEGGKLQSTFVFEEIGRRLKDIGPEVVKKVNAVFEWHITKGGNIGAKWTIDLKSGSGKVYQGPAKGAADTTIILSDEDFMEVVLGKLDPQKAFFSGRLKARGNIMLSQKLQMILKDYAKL

[7] = biological target: T6, 17-beta-hydroxysteroid dehydrogenase type 2 (Homo sapiens, UniProt P37059); test: Inhibition of 17beta-HSD2 (unknown origin)
T6 sequence (P37059 whole entry): T1 sequence (whole entry)
Summary of the method: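 Microsomal fraction of human placenta as enzyme source, incubated with tritiated E2, cofactor and inhibitor. Substrate and product separated by HPLC to give percent inhibition. IC50 determined for selected compounds.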

[8] = biological target: T7, 17-beta-hydroxysteroid dehydrogenase type 1 (Homo sapiens, UniProt P14061); test: Inhibition of 17beta-HSD1 in human placental cytosolic fraction using [3H]E1 as substrate assessed as formation of E2 by HPLC analysis
T7 sequence (P14061 whole entry): T2 sequence (whole entry)

[9] = biological target: T1, 17-beta-hydroxysteroid dehydrogenase type 2 (Homo sapiens); test: Inhibition of 17beta-HSD2 in human MDA-MB-231 cells using [3H]E2 as substrate at 1 uM after 6 hrs by HPLC analysis; assay type: cell-based

inhibition [1] [%] | RBA [2] [%] | inhibition [3] [%] | RBA [4] [%] | SMILES | further results
87 | < 0.1 | < 10 | < 0.1 | COc1cccc(-c2ccc(C(=O)N(C)c3cccc(C)c3)s2)c1 | Ratio IC50 (Homo sapiens): 55
66 | – | 17 | – | COc1cccc(N(C)C(=O)c2ccc(-c3ccc(F)c(OC)c3)s2)c1 | –
71 | < 0.1 | 24 | < 0.1 | Cc1cccc(N(C)C(=O)c2ccc(-c3cccc(O)c3)s2)c1 | Ratio IC50 (Homo sapiens): 11
– | < 0.1 | – | < 0.1 | COc1ccc(-c2ccc(C(=O)N(C)c3cccc(OC)c3)s2)cc1 | –
83 | < 0.1 | 50 | < 0.1 | COc1cccc(-c2ccc(C(=O)N(C)c3cccc(-c4ccccc4)c3)s2)c1 | Ratio IC50 (Homo sapiens): 8
– | < 0.1 | – | < 0.1 | COc1cccc(-c2ccc(C(=O)N(C)c3cccc(OC)c3)s2)c1 | –
– | < 0.1 | – | < 0.1 | COc1cccc(N(C)C(=O)c2ccc(-c3cccc(C)c3F)s2)c1 | –
75 | < 0.1 | 13 | < 0.1 | COc1cccc(-c2ccc(C(=O)N(C)c3cccc(C(F)(F)F)c3)s2)c1 | Ratio IC50 (Homo sapiens): 17
– | < 0.1 | – | < 0.1 | COc1cccc(N(C)C(=O)c2ccc(-c3cccc(C)c3)s2)c1 | –
– | < 0.1 | – | < 0.1 | COc1cccc(N(C)C(=O)c2ccc(-c3cccc(SC)c3)s2)c1 | –
72 | < 0.1 | 15 | < 0.1 | COc1cccc(N(C)C(=O)c2ccc(-c3ccc(OC)c(F)c3)s2)c1 | IC50 [8]: > 40000 nM
63 | – | < 10 | – | COc1cccc(CN(C)C(=O)c2ccc(-c3cccc(OC)c3)s2)c1 | –
77 | < 0.1 | 30 | < 0.1 | COc1cccc(N(C)C(=O)c2ccc(-c3ccc(OC)cc3OC)s2)c1 | Ratio IC50 (Homo sapiens): 6
82 | < 0.1 | 11 | < 0.1 | COc1cccc(N(C)C(=O)c2ccc(-c3cccc(N(C)C)c3)s2)c1 | Ratio IC50 (Homo sapiens): 63; inhibition [9]: 71%
82 | < 0.1 | 24 | < 0.1 | COc1cccc(N(C)C(=O)c2ccc(-c3ccccc3)s2)c1 | Ratio IC50 (Homo sapiens): 21

Continued, molecule first:

SMILES | inhibition [1] [%] | RBA [2] [%] | inhibition [3] [%] | RBA [4] [%] | further results
CN(CCc1cccc(O)c1)C(=O)c1ccc(-c2cccc(F)c2)s1 | 17 | – | 12 | – | –
CN(Cc1cccc(O)c1)C(=O)c1ccc(-c2ccccc2O)s1 | 83 | – | 16 | – | –
CN(CCc1cccc(O)c1)C(=O)c1ccc(-c2cccc(O)c2)s1 | 37 | – | 23 | – | –
COc1cccc(CN(C)C(=O)c2ccc(-c3ccccc3OC)s2)c1 | – | – | < 10 | – | –
COc1cccc(-c2ccc(C(=O)N(C)c3cccc(C)c3)s2)c1F | – | < 0.1 | – | < 0.1 | –
CN(Cc1cccc(O)c1)C(=O)c1cccc(-c2cccc(O)c2)c1 | 60 | – | 10 | – | –
COc1ccc(N(C)C(=O)c2ccc(-c3cccc(OC)c3F)s2)cc1 | 49 | – | 18 | – | –
COc1cccc(CN(C)C(=O)c2ccc(-c3ccc(C#N)cc3)s2)c1 | < 10 | – | < 10 | – | –
CN(Cc1cccc(O)c1)C(=O)c1ccc(-c2cccc(O)c2)s1 | 70 | – | 21 | – | Ratio IC50 (Homo sapiens): 14
COc1cccc(CCN(C)C(=O)c2ccc(-c3cccc(F)c3)s2)c1 | < 10 | – | < 10 | – | –
CN(CCc1cccc(O)c1)C(=O)c1ccc(-c2ccccc2)s1 | 11 | – | < 10 | – | –
COc1cccc(CCN(C)C(=O)c2ccc(-c3cccc(OC)c3)s2)c1 | 31 | – | < 10 | – | –
COc1cccc(N(C)C(=O)c2ccc(-c3c(F)ccc(OC)c3F)s2)c1 | – | < 0.1 | – | < 0.1 | –
CN1C(=O)C[C@@H](c2ccccc2)[C@H]1[C@H](O)c1ccc(-c2cccnc2)s1 | – | – | – | – | inhibition [5]: 88%; inhibition [6]: inactive
Cn1nc(-c2cccc(O)c2)nc1-c1ccc(-c2cccc(O)c2)cc1 | – | – | – | – | IC50 [7]: 1400 nM
CN(Cc1cccc(O)c1)C(=O)c1ccc(-c2cccc(F)c2)s1 | 71 | – | 20 | – | –
C[C@]12CC[C@@H]3c4ccc(O)cc4CC[C@H]3[C@@H]1CC[C@@]21CCCC(=O)O1 | – | – | – | – | IC50 [7]: 34 nM
COc1cccc(CCN(C)C(=O)c2ccc(-c3ccccc3)s2)c1 | 18 | – | 11 | – | –
COc1cccc(-c2cccc(C(=O)N(C)c3cccc(OC)c3)c2)c1 | 64 | – | < 10 | – | –
COc1ccc(-c2cccc(C(=O)N(C)Cc3cccc(OC)c3)c2)cc1 | 13 | – | < 10 | – | –
